One test concerns BRD4. Kind of test: Immunoblotting of BRD4 protein. Type of test: cell-based. The settings on record: MCF7 cells, MZ1 1 μM, 24 h, compared with TAT-PiET-PROTAC 10 μM.
In test [1] the test system is tamoxifen-resistant MCF7 cells. Kind of test: Cell proliferation and colony formation, tamoxifen-resistant MCF7. It counts as cell-based. The settings on record: peptide inhibitors 10 μM, tamoxifen 3 μM, cell proliferation and colony formation assay. The method in brief:
(§1)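 Resistant lines (MCF7 in DMEM; T47D in RPMI-1640; 10% FBS, 37 °C, 5% CO2) given peptide inhibitor 10 μM and tamoxifen 3 μM, alone or combined. Proliferation: 2 × 10^3 cells/well for the days indicated, then tetrazolium (CellTiter 96 Aqueous One) reagent for 1 h at 37 °C and absorbance at 490 nm. Colonies: 1 × 10^3 cells/well for 2 weeks, crystal violet stain dissolved in 10% acetic acid, read at 590 nm.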

Test [2] relates to MDA-MB-231 cell-derived xenografts. Kind of test: MDA-MB-231 cell-derived xenograft mouse model. Type of test: in vivo, BALB/c nude mice. The settings on record: tumor samples, 25 mg/kg ip every 2 days. The method in brief:
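Female BALB/c nude mice (4–6 weeks) were implanted subcutaneously with 5 × 10^6 MDA-MB-231 cells in PBS and randomized at ~50 mm3. Peptide in normal saline was given at 25 mg/kg i.p. every 2 days. Tumours were analysed by RT-qPCR for c-Myc, N-myc and CCND1 (three biological repeats).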

Test [3] has as its system MCF7 cell-derived xenografts. Kind of test: MCF7 cell-derived xenograft mouse model. It counts as in vivo, BALB/c nude mice. The following applies: tumor samples, 25 mg/kg ip every 2 days. Summed up:
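Female BALB/c nude mice (4–6 weeks) implanted subcutaneously with 5 × 10^6 MCF7 cells in PBS, with estrogen (E2, 10–2 M) brushed on every 2 days. Randomized at ~50 mm3 tumor volume. Test peptide was given in normal saline, 25 mg/kg i.p., every 2 days. Tumor lysates (Tris-HCl pH 7.4, NaCl, EDTA, 1% Triton X-100) were immunoblotted after 10% SDS-PAGE.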

Test [4] relates to tamoxifen-resistant T47D cells. Kind of test: Cell proliferation and colony formation, tamoxifen-resistant T47D. Type of test: cell-based. The settings on record: peptide inhibitors 10 μM, tamoxifen 3 μM, cell proliferation and colony formation assay. Summed up: as §1
Test [5] deals with c-Myc, N-myc, CCND1 expression in MCF7 cells. Kind of test: RT-qPCR and immunoblotting of BRD4/JMJD6 target genes, MCF7 cells. Type of test: cell-based. The following applies: 10 μM 6 h in cells; xenograft tumor samples; RT-qPCR. For orientation: Real-time PCR tracks product formation cycle by cycle.
Test [6] concerns c-Myc, N-myc, CCND1 expression in MDA-MB-231 cells. Kind of test: RT-qPCR and immunoblotting of BRD4/JMJD6 target genes, MDA-MB-231 cells. Type of test: cell-based. The settings on record: 10 μM 6 h in cells; xenograft tumor samples; RT-qPCR.

We go through three compounds from paper PMC11056977 (Journal of Medicinal Chemistry, 2024).

Ends that are not written are not given here.

Take `Cc1ncsc1-c1ccc(CNC(=O)[C@@H]2C[C@@H](O)CN2C(=O)[C@@H](NC(=O)COCCOCCOCCNC(=O)C[C@@H]2N=C(c3ccc(Cl)cc3)c3c(sc(C)c3C)-n3c(C)nnc32)C(C)(C)C)cc1` [MZ1]: in the test with BRD4, the “degradation of full-length BRD4 protein” value is given as “induced the degradation of full-length BRD4 protein as effectively as TAT-PiET-PROTAC (10 μM)”.
“TAT-PiET-PROTAC: PROTAC-modified TAT-PiET: VHL ligand peptide joined by AHX to the C-terminus (YGRKKRRQRRRRNQKFKCGE; not fully specified (C-terminus))”: the “resensitization of tamoxifen-resistant MCF7 cells to tamoxifen” value in test [1] is listed as “resensitized”. The “c-Myc, N-myc, and CCND1 mRNA and protein levels in MDA-MB-231 cell-derived xenografts” value in test [2] was “significant decrease”. For the same compound, in test [2] (immunoblot), the “degradation of BRD4 and JMJD6 in MDA-MB-231 cell-derived xenografts” value is “induced the degradation of BRD4 and JMJD6 in xenografts”. Besides, the “c-Myc, N-myc, and CCND1 mRNA and protein levels in MCF7 cell-derived xenografts” value in test [3] is given as “significant decrease”. For the same compound, the “degradation of BRD4 and JMJD6 in MCF7 cell-derived xenografts” value in test [3] (immunoblot) is “induced the degradation of BRD4 and JMJD6 in xenografts”. Further, in test [4], the “sensitivity of tamoxifen-resistant T47D cells to tamoxifen” value was “became sensitive to tamoxifen”. Moreover, the “mRNA levels of BRD4 or JMJD6, MCF7 (culture cells or xenografts)” value in test [5] was “did not affect”. Moreover, the “mRNA levels of BRD4 or JMJD6, MDA-MB-231 (culture cells or xenografts)” value in test [6] is reported as “did not affect”.
Consider YGRKKRRQRRRRNQKFKCGE [TAT-PiET], for which, in test [1], the “resensitization of tamoxifen-resistant MCF7 cells to tamoxifen” value is “resensitized”. The “c-Myc, N-myc, and CCND1 mRNA and protein levels in MDA-MB-231 cell-derived xenografts” value in test [2] was “significant decrease”. For the same compound, the “c-Myc, N-myc, and CCND1 mRNA and protein levels in MCF7 cell-derived xenografts” value in test [3] is recorded as “significant decrease”. Besides, the “sensitivity of tamoxifen-resistant T47D cells to tamoxifen” value in test [4] is reported as “became sensitive to tamoxifen”. Further, in test [5], the “mRNA levels of BRD4 or JMJD6, MCF7 (culture cells or xenografts)” value is “did not affect”. In addition, the “mRNA levels of BRD4 or JMJD6, MDA-MB-231 (culture cells or xenografts)” value in test [6] is recorded as “did not affect”.
